From PubChem BioAssay come the findings set out here.

In general, inhibition refers to the change of the read-out against control, counted positive when it falls.

The nature of test [1]: inhibitors of TNFa-induced NFkB p65 translocation, primary screen, imaging, HUVEC, MLSMR starter and 10KST1 sets (AID 438).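 Further: compound added about 3h40 before a 20 min TNFalpha stimulation.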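 On inhibition: signal is the nuclear over cytoplasmic p65 intensity ratio per well.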 The note with it: HUVEC TNFa-induced p65 nuclear translocation; cell count: measured here: nuclei count (cytotoxicity indicator), at 2.08 µM; inhibition: at 2 µM, stronger effect = higher value, 0% TNFa-plus-vehicle, 100% no-TNFa wells.
A short description of test [2]: inhibitors of mutant huntingtin aggregation, primary screen, imaging, exon1htt(103Q)mCFP cells, high-content imaging (AID 483;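 active means visual image review flags a hit and inhibition of aggregation exceeds 20%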;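 further: compound exposure lasted 3 days before fixation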;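 on nuclei count: percent of the per-plate median nuclei count of sample wells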). The note with it: exon1htt(103Q)mCFP cell line, aggregate imaging, at 2 µM; inhibition of aggregation: stronger effect = higher value; nuclei count: measured here: cell count, toxicity.
Test [3] is described as follows: inhibitors of E-selectin induction by TNFa, primary screen, imaging, HUVEC, immunofluorescence, MLSMR starter and 10KST1 sets (AID 487;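 active means visually confirmed hit in the image check and inhibition above 20%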;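 on inhibition: signal is fraction of cell area covered by stained E-selectin grains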;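 on nuclei count: 100% = median nuclei count of all wells on the same plate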). The note with it: HUVEC TNFalpha-induced E-selectin immunofluorescence imaging, at 2 µM; inhibition: stronger effect = higher value; nuclei count: measured here: cell number, toxicity.
Test [4] concerns the target Voltage-gated potassium channel subunit beta-2 (Rattus norvegicus) (UniProt P62483). Briefly: KvBeta enzyme negative modulators, primary screen, biochemical, NADPH fluorescence (AID 622;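 active means fluorescence slope higher than the sample average by over 3 SD, cut at about -0.22 in these data, passing the limit was not always enough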;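 further: slope of raw intensity against log time taken from 70 to 1610 s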). The following applies: recombinant KvBeta, 4-cyanobenzaldehyde reduction, at 10 µM, stronger effect = higher value.
For test [5] the target is unchanged. Nature of the test: KvBeta positive modulators, primary screen, biochemical, NADPH fluorescence (AID 623;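 active means NADPH fluorescence slope more negative than the mean of all samples by about 3 SD, 99.7% confidence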;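 further: fluorescence intensity change per second fitted from 20 to 320 s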). The note with it: Recombinant KvBeta, NADPH fluorescence decrease slope, 10 min; at 10 µM; stronger effect = lower value.
Test [6] has as its target Alpha-2C adrenergic receptor (Homo sapiens) (UniProt P18825). Briefly: modulators of alpha2C/GIRK thallium flux, primary screen, cell-based, HEK293 alpha2C/GIRK1/2 (AID 624;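 active means fluorescence slope after compound addition differing from the mean of all screened samples at 99.7% confidence, in either direction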;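 further: slope of fluorescence ratio to pre-addition baseline per second over 15 to 24 s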). The following applies: thallium flux BTC fluorescence, at 10 µM, actives lie on both sides.
A short description of test [7]: inhibitors of larval lipid processing in zebrafish, primary screen, whole organism, PED6 fluorescence, gall bladder and intestine (AID 686;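 active means a full or partial loss of lipid-probe fluorescence in the fish gall bladder, intestine or both, judged by eye; inactive means no fluorescence loss, or compound toxic to the fish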;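 further: larvae 5 to 7 days old with five fish per well; signal comes from phospholipase A2 cleavage of quenched PED6 carried via bile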). The following applies: Zebrafish larvae PED6 lipid processing, fluorescence scoring; screened at 20 µM (by protocol). In a few lines: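 System: live zebrafish larvae aged 5-7 days, whole organism; measure: graded gall bladder and intestinal fluorescence inhibition per well; incubation: overnight exposure; reagent: ingested quenched lipid PED6 at 100 nM; signal: By-eye fluorescence microscopy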

Test [8] in a line: inhibitors of Sendai virus-induced IRF3 signaling, primary screen, TLR/RLR signaling modifier project, cell-based, Sendai virus stimulus, luciferase, 10K MLSCN set (AID 602276;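 active means inhibition at or above 50% at 10 µM; inactive means inhibition below 50%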;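 further: firefly luciferase from ISG56 promoter only with Renilla not read in this screen; 0% = Sendai virus plus DMSO and 100% = medium plus DMSO without virus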). The following applies: HEK293 RL24 IRF3 luciferase reporter, at 10 µM, stronger effect = higher value. For orientation: Reporter assays use an easily measured gene product as a stand-in for the process of interest.

A short description of test [9]: inhibitors of poly I:C-induced TLR3 signaling, primary screen, cell-based, poly I:C stimulus, luciferase, 10K MLSCN set (AID 602277;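 active means inhibition of the reporter signal at or above 50%; inactive means inhibition below 50%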). The following applies: HEK293-TLR3 RL24 IRF3 luciferase reporter, at 10 µM, stronger effect = higher value.

Calls of active or inactive are those of the source.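 How the source made its calls, unless noted: active means inhibition above 20% together with a positive visual image hit; inconclusive means visual image hit but inhibition not above 20%; inactive means no visual image hit.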

Voltage-gated potassium channel subunit beta-2 (Rattus norvegicus), sequence (P62483 whole entry, looked up): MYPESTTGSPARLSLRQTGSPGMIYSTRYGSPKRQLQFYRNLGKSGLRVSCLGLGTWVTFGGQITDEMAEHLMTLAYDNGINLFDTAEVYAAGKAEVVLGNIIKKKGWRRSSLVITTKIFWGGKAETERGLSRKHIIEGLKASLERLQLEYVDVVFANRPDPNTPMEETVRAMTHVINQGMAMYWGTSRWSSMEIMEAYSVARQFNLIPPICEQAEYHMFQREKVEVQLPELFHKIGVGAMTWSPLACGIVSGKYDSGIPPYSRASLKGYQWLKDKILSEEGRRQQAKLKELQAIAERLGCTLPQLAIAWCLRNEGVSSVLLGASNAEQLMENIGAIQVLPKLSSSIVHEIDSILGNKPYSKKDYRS
Alpha-2C adrenergic receptor (Homo sapiens), sequence (P18825 whole entry, looked up): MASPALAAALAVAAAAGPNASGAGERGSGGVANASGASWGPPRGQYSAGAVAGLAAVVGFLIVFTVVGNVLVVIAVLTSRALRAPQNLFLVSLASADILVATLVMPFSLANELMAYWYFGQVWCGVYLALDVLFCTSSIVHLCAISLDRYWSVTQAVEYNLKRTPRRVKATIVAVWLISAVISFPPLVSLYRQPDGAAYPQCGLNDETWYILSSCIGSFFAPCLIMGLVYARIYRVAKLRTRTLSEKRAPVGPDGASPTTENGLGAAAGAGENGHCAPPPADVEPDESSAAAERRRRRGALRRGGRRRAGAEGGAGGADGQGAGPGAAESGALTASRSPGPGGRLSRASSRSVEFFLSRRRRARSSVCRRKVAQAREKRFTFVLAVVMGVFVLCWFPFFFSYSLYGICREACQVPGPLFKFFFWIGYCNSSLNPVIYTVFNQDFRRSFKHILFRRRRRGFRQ

Consider `COCCCn1c(=N)c(C(=O)NCC2CCCO2)cc2c(=O)n3cccc(C)c3nc21` (stereo not drawn), for which the cell count in test [1] came out at 587. Besides, the inhibition is -8.8% (inactive) in [1], 28.1% (inactive) in test [3], 11.6% (inactive) in test [8] and 21% (inactive) in test [9]. The inhibition of aggregation in test [2] was -3.1% (inactive). For the same molecule, the figures for the nuclei count in test [2] and in test [3] were 78.6% and 67.6%, respectively. The fluorescence slope in test [4] was -0.0296 (active). For the same molecule, the NADPH fluorescence slope in test [5] is -1.3e-05 (inactive). The slope in test [6] was 0.00471 (inactive). Besides, the outcome in test [7] was inactive.

Take `COc1ccc(OC)c(NC(=O)CS(=O)(=O)c2ccccc2)c1`: the cell count in test [1] was found to be 410. In addition, the inhibition in test [1] was -0.6% (inactive); in test [3], -66.5% (inactive); in test [8], -3.16% (inactive); in test [9] it was 6.62% (inactive). The inhibition of aggregation in test [2] was -1.6% (inactive). The nuclei count turned out to be 107% in test [2] and 121% in test [3]. In addition, in test [4], the fluorescence slope is -0.438 (inactive). In test [5], the NADPH fluorescence slope is 1.3e-05 (inactive). Besides, the slope in test [6] was 0.00539 (inactive). Moreover, the result in test [7] was inactive.

For `COc1ccc(CC(=O)Nc2cc(Cl)ccc2O)cc1`, in test [1], the cell count came to 605. The inhibition in [1] is -9.3% (inactive); in test [3], -72% (inactive); in test [8] it was -8.56% (inactive); in [9] it was -1.02% (inactive). In test [2], the inhibition of aggregation is 12% (inactive). Also, the nuclei count in test [2] was determined as 99.8%; in test [3], 108%. For the same molecule, the fluorescence slope in test [4] was -0.409 (inactive). The NADPH fluorescence slope in [5] was -1.5e-05 (inactive). For the same molecule, in test [6], the slope was 0.00576 (inactive). For the same molecule, the call in test [7] was inactive.

Turning to `COc1ccccc1-n1c(SCC(=O)NC(C)(C)C)nnc1-c1ccco1`, the cell count in [1] came to 662. Further, the inhibition in test [1] is -13.1% (inactive); in [3], -53% (inactive); in test [8], 10.4% (inactive); in test [9] it was 15.6% (inactive). In test [2], the inhibition of aggregation is 6.2% (inactive). The nuclei count in test [2] was determined as 87.8%; in test [3], 117%. Further, the fluorescence slope in test [4] was -0.504 (inactive). Also, in [5], the NADPH fluorescence slope is -2.6e-05 (inactive). Further, the slope in [6] was 0.0043 (inactive). Also, in [7], the molecule was classed as inactive.

For the molecule `O=C(Nc1ccc2oc(=O)ccc2c1)c1cccnc1`, in test [1], the cell count was determined as 423. The inhibition was 7.5% (inactive) in [1], 1.2% (inactive) in test [3], 6.9% (inactive) in test [8] and 0.246% (inactive) in test [9]. For the same molecule, the inhibition of aggregation in [2] was 4% (inactive). The nuclei count in test [2] was determined as 90.8%; in [3], 91.9%. Moreover, the fluorescence slope in test [4] was -0.434 (inactive). Moreover, in test [5], the NADPH fluorescence slope was -8.3e-06 (inactive). Moreover, the slope in test [6] was 0.00437 (inactive). Besides, the result in test [7] was inactive.

For the molecule `CCOC(=O)c1c(-c2ccc(C)o2)csc1NC(=O)CN1CCN(CC)CC1`, the cell count in test [1] was 393. For the same molecule, the inhibition in [1] is -0.4% (inactive); in test [3] it was -12.2% (inactive); in [8], 11.4% (inactive); in [9], 22% (inactive). Moreover, in test [2], the inhibition of aggregation was 8.3% (inactive). In addition, the nuclei count in test [2] was 95.5%; in test [3], 106%. For the same molecule, the fluorescence slope in test [4] is -0.409 (inactive). For the same molecule, in test [5], the NADPH fluorescence slope is -3.8e-05 (inactive). Also, the slope in [6] was 0.0051 (inactive). In addition, the outcome in [7] was inactive.

Regarding `O=C(CSc1nnnn1-c1ccccc1)Nc1ccc(Cl)cc1`, the cell count in test [1] is 561. Moreover, the inhibition in test [1] is -0.2% (inactive); in test [3] it was -73.4% (inactive); in test [8], -14.3% (inactive); in test [9], -15.3% (inactive). In test [2], the inhibition of aggregation is 17.5% (inactive). Also, the nuclei count in test [2] came to 108%; in test [3] it was 67.8%. For the same molecule, in test [4], the fluorescence slope was -0.377 (inactive). For the same molecule, the NADPH fluorescence slope in test [5] was 4e-06 (inactive). Also, the slope in test [6] is 0.00622 (inactive). Besides, the molecule was called inactive in test [7].

With `CC1CCCC(C)N1CCNC(=O)C1CCN(S(=O)(=O)N2CCCCC2)CC1` (stereo not drawn), in [1], the cell count amounted to 383. The inhibition is 4.2% (inactive) in test [1], -93.7% (inactive) in test [3], -6.08% (inactive) in test [8] and -0.147% (inactive) in [9]. Moreover, the inhibition of aggregation in test [2] was 17.2% (inactive). In addition, the nuclei count in test [2] is 104%; in [3] it was 115%. Further, the fluorescence slope in [4] is -0.384 (inactive). Besides, the NADPH fluorescence slope in [5] was 1.9e-05 (inactive). The slope in test [6] was 0.00471 (inactive). For the same molecule, the molecule was called inactive in [7].

On to `O=C(NCCN1CCOCC1)c1ccc(CS(=O)(=O)Cc2ccccc2F)o1`, for which the cell count in test [1] was determined as 536. For the same molecule, the inhibition is -21.6% (inactive) in test [1], -69.5% (inactive) in test [3], 11.2% (inactive) in [8] and 9.56% (inactive) in test [9]. Besides, in [2], the inhibition of aggregation was -10.5% (inactive). The nuclei count was 94.3% in test [2] and 108% in [3]. The fluorescence slope in [4] was -0.453 (inactive). For the same molecule, the NADPH fluorescence slope in [5] is -5.9e-05 (inactive). For the same molecule, the slope in test [6] was 0.00503 (inactive). For the same molecule, the molecule was classed as inactive in [7].

For the molecule `CNC(=O)CSc1nc2c(c(=O)n(C)c(=O)n2C)n1Cc1ccc(C)cc1`, the cell count in test [1] came to 346. The inhibition was 4% (inactive) in [1], -12.3% (inactive) in test [3], 6.2% (inactive) in test [8] and 24.5% (inactive) in test [9]. Further, the inhibition of aggregation in [2] was 15.9% (inactive). In addition, the nuclei count was found to be 80.4% in test [2] and 88.8% in test [3]. Also, the fluorescence slope in test [4] was -0.37 (inactive). In addition, the NADPH fluorescence slope in test [5] is -5.6e-05 (inactive). Moreover, the slope in [6] was 0.00619 (inactive). For the same molecule, the result in test [7] was inactive.

As to `CCOC(=O)Nc1ccc2c(c1)N(C(=O)CCN1CCOCC1)c1ccccc1S2`, the cell count in test [1] was 313. In addition, the inhibition in test [1] was -2.1% (inactive); in [3], 3% (inactive); in [8], 6.28% (inactive); in test [9], 18.1% (inactive). In addition, in test [2], the inhibition of aggregation was 32.1% (inactive). The nuclei count in test [2] was determined as 100%; in [3], 104%. Also, in [4], the fluorescence slope is -0.37 (inactive). The NADPH fluorescence slope in test [5] is -6.8e-05 (inactive). Further, the slope in test [6] was 0.00608 (inactive). For the same molecule, the molecule was called inactive in test [7].

Regarding `COC(=O)CSc1nnc(-c2ccc(OC)cc2OC)o1`, in test [1], the cell count is 609. Also, the inhibition in [1] was 6.3% (inactive); in [3] it was 44.6% (inactive); in test [8], 13.1% (inactive); in test [9] it was 10.4% (inactive). Besides, the inhibition of aggregation in test [2] was 6.1% (inactive). For the same molecule, the nuclei count in [2] was found to be 109%; in test [3] it was 90.8%. In addition, in [4], the fluorescence slope is -0.397 (inactive). The NADPH fluorescence slope in test [5] is -5.2e-05 (inactive). Also, the slope in test [6] was 0.00519 (inactive). Moreover, the call in test [7] was inactive.

Turning to `O=c1c2[nH]c3ccc(Cl)cc3c2ncn1Cc1ccccn1`, the cell count in test [1] was 302. For the same molecule, the inhibition in test [1] was -3.6% (inactive); in test [3], -31.6% (inactive); in test [8], -2.53% (inactive); in test [9], 5.03% (inactive). Further, the inhibition of aggregation in [2] was -30.4% (inactive). The nuclei count in test [2] is 83.4%; in [3] it was 107%. Further, the fluorescence slope in test [4] was -0.392 (inactive). The NADPH fluorescence slope in test [5] was -4.3e-05 (inactive). Further, the slope in test [6] is 0.00522 (inactive). Moreover, in test [7], the molecule was called inactive.

For the molecule `O=C1c2ccccc2C(=O)N1c1cccc(-c2nc3ccccc3o2)c1`, the cell count in test [1] is 464. For the same molecule, the inhibition in test [1] was 7.6% (inactive); in [3], -175% (inactive); in test [8], 2.66% (inactive); in test [9], 4.23% (inactive). The inhibition of aggregation in [2] was 4% (inactive). Further, the nuclei count in test [2] was determined as 104%; in test [3] it was 130%. Besides, in test [4], the fluorescence slope was -0.384 (inactive). In addition, in [5], the NADPH fluorescence slope is -5.2e-05 (inactive). Also, the slope in test [6] is 0.00482 (inactive). Further, the result in [7] was inactive.
